ChEMBL document CHEMBL1145920 (J Med Chem, 2003)
Values after ≈ are worked out from the molar mass of the structure shown.

Experiments:
[1] = biological target: T1, Vascular endothelial growth factor receptor 2 (Homo sapiens, UniProt P35968); experiment: In vitro inhibitory concentration against human vascular endothelial growth factor receptor 2
Method in brief: (§1)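 Baculovirus-expressed human kinase cytoplasmic domains; ELISA-type assay with time-resolved fluorescence readout (Eu-N1 antiphosphotyrosine antibody). […] For VEGF-R2, PLC-γ/GST fusion substrate and 15 min at 37 °C.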

[2] = biological target: T1, Vascular endothelial growth factor receptor 2; experiment: Inhibition of Vascular endothelial growth factor receptor 2 autophosphorylation by VEGF in human umbilical vein endothelial cells (HUVECs) at 50 nM; assay type: cell-based; conditions: HUVEC
Method in brief: (§2)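 Subconfluent HUVECs serum-starved 1 h at 37 °C in EBM-2 with 0.05% BSA, with drug or DMSO present, then stimulated with 10 ng/mL human VEGF for 5 min. Lysates protein-normalized, anti-VEGF-R2 immunoprecipitated, run on SDS-PAGE, antiphosphotyrosine immunoblot, ECL.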

[3] = biological target: T1, Vascular endothelial growth factor receptor 2; experiment: Inhibition of Vascular endothelial growth factor receptor 2 autophosphorylation by VEGF in human umbilical vein endothelial cells (HUVECs) at 10 nM; assay type: cell-based; conditions: HUVEC; method in brief: as §2
[4] = biological target: T1, Vascular endothelial growth factor receptor 2; experiment: Inhibition of Vascular endothelial growth factor receptor 2 autophosphorylation by VEGF in human umbilical vein endothelial cells (HUVECs) at 200 nM; assay type: cell-based; conditions: HUVEC; method in brief: as §2
[5] = biological target: T1, Vascular endothelial growth factor receptor 2; experiment: Inhibition of Vascular endothelial growth factor receptor 2 autophosphorylation by VEGF in human umbilical vein endothelial cells (HUVECs) at 100 nM; assay type: cell-based; conditions: HUVEC; method in brief: as §2
[6] = biological target: Serine/threonine-protein kinase Chk2 (Homo sapiens, UniProt O96017); experiment: Inhibition of Serine/threonine-protein kinase Chk2 (CDS1 receptor)
[7] = Plasma level in rats at 30 mg/kg; assay type: ADME, organism-based; set-up: dose 30 mg/kg; conditions: rat
Method in brief: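 Fasted adult male Sprague–Dawley rats (n = 3) given a single oral gavage dose at 2 mL/kg in 3:1 gelucire/PG vehicle. Plasma prepared by acetonitrile protein precipitation and analyzed by HPLC–tandem MS.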

[8] = biological target: Vascular endothelial growth factor receptor 3 (Homo sapiens, UniProt P35916); experiment: Inhibition of Vascular endothelial growth factor receptor 3
Method in brief: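 Recombinant human VEGF-R3 cytoplasmic domain was expressed in baculovirus-infected insect cells and assayed by ELISA as for VEGF-R2, with PLC-γ/GST fusion substrate. […] Read-out was Eu-antiphosphotyrosine time-resolved fluorescence.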

[9] = biological target: Mitogen-activated protein kinase 8 (Homo sapiens, UniProt P45983); experiment: Inhibition of c-Jun N-terminal kinase 1-beta 1
[10] = biological target: T1, Vascular endothelial growth factor receptor 2; experiment: Inhibition of human Vascular endothelial growth factor receptor 2
Method in brief: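 Baculovirus-expressed recombinant human VEGF-R2 cytoplasmic domain was assayed by ELISA with a GST–phospholipase C-γ fusion substrate. […] Eu-N1 antiphosphotyrosine was added for 1 h at 37 °C and read by time-resolved fluorescence. IC50 came from nonlinear sigmoidal fits, averaging at least 3 determinations.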

[11] = biological target: Cyclin-dependent kinase 1/cyclin B (Homo sapiens, UniProt P06493); experiment: Inhibition of Cyclin-dependent kinase 1-cyclin B; assay type: protein-complex assay
Method in brief: (§3)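 Enzymes were baculovirus-expressed recombinant human cytoplasmic domains: CDK1/cyclinB and CHK1.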

[12] = biological target: T1, Vascular endothelial growth factor receptor 2; conditions: HUVEC, 100 nM
[13] = biological target: T2, Vascular endothelial growth factor receptor (Homo sapiens) (UniProt P17948+P35916+P35968); conditions: Capillary, HUVEC, 400 nM
Mus musculus [14] = experiment: In vivo antitumor activity against SVR tumor growth in nude mice by oral administration of 10 mg/kg b.i.d. for 10 days; assay type: functional; conditions: 240 h
Method in brief: (§4)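 Female athymic nu/nu mice, 6–8 weeks old; 1×10^6 SVR murine angiosarcoma cells implanted sc in right flank with Matrigel (1:1 v/v). At tumor volumes of 80–180 mm³, randomized (usually 8–10/group) and dosed orally b.i.d. (T = 0, 8 h), 0.35–23.8 mg/kg at 100 μL/dose; vehicles PG:Tween 80 (1:1) or 1% HOAc. Caliper tumor volumes every 3–4 days; Mann–Whitney test.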

[15] = biological target: T2, Vascular endothelial growth factor receptor (Homo sapiens); conditions: HUVEC, 40 nM
[16] = biological target: Protein kinase C, PKC; classical (Rattus norvegicus, UniProt P05696+P68403+P63319); experiment: Inhibition of rat brain Protein kinase C
Method in brief: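 Enzyme was purified rat brain PKC, a mixture of the Ca2+-dependent α, β and γ isozymes.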

[17] = biological target: T3, Receptor-type tyrosine-protein kinase FLT3 (Homo sapiens, UniProt P36888); experiment: Inhibition of Tyrosine-protein kinase receptor FLT3 (fms-related tyrosine kinase 3) receptor
T3 sequence (P36888 whole entry): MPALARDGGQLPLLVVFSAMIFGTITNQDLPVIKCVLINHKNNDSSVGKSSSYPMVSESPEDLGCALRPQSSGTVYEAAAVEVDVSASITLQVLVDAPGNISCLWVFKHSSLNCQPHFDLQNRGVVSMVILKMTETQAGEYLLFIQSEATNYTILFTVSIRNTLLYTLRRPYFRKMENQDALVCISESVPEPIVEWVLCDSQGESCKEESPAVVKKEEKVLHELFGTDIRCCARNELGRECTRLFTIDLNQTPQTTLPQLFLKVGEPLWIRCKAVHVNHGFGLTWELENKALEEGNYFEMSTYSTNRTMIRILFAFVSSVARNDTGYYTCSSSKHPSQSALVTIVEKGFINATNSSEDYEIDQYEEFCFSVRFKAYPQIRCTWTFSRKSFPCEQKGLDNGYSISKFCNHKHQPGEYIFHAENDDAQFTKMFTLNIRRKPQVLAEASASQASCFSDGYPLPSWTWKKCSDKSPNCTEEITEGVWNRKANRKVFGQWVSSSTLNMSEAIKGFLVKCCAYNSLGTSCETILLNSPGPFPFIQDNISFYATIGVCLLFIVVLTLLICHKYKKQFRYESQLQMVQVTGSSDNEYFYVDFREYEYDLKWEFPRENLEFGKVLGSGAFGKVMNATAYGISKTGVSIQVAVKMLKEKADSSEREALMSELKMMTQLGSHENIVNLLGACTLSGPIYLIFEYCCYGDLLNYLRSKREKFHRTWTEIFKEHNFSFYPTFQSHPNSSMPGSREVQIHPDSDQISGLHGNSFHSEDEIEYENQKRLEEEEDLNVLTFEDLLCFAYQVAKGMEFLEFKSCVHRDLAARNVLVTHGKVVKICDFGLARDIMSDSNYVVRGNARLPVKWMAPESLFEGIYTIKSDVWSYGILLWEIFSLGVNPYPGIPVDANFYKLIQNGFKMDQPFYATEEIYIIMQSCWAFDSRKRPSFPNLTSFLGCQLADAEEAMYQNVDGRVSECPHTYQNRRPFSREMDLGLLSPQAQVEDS
Method in brief: (§5)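 Recombinant human cytoplasmic kinase domains (TrkA, Flt-3) expressed in baculovirus-infected insect cells. […] Eu-N1 antiphosphotyrosine detection by time-resolved fluorescence.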

[18] = biological target: Vascular endothelial growth factor receptor 1 (Homo sapiens, UniProt P17948); experiment: Inhibition of Vascular endothelial growth factor receptor 1; method in brief: as §1
[19] = biological target: Fibroblast growth factor receptor 1 (Homo sapiens, UniProt P11362); experiment: Inhibition of Fibroblast growth factor receptor 1
[20] = biological target: T4, Serine/threonine-protein kinase Chk1 (Homo sapiens, UniProt O14757); experiment: Inhibition of Serine/threonine-protein kinase Chk1; method in brief: as §3
T4 sequence (O14757 whole entry): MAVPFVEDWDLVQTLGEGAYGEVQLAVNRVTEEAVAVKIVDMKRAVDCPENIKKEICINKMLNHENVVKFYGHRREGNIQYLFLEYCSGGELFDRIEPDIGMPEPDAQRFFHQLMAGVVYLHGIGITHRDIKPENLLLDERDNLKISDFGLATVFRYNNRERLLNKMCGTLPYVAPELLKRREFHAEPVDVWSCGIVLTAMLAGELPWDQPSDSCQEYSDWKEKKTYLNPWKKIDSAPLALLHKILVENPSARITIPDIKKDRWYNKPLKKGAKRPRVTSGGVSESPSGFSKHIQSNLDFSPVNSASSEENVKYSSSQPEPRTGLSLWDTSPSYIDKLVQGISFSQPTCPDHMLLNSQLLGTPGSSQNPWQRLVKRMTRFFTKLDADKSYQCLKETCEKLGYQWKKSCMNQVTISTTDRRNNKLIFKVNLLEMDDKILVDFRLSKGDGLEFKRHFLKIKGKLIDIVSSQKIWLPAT

Mus musculus [21] = experiment: Inhibition of murine SVR angiosarcoma in mice administered b.i.d. for 10 days; assay type: functional; conditions: oral, 240 h, read-out: MED; method in brief: as §4
[22] = biological target: T1, Vascular endothelial growth factor receptor 2; conditions: HUVEC, 10 nM
Mus musculus [23] = experiment: Antitumor activity against SVR tumor growth in mice by administration of 20 mg/kg b.i.d.; assay type: functional; conditions: oral; method in brief: as §4
[24] = biological target: High affinity nerve growth factor receptor (Homo sapiens, UniProt P04629); experiment: Inhibition of TrkA receptor; method in brief: as §5
[25] = biological target: Mitogen-activated protein kinase 14 (Homo sapiens, UniProt Q16539); experiment: Inhibition of Mitogen-activated protein kinase p38 alpha
Method in brief: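 Enzyme was activated recombinant human GST-p38α.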

Angiopoietin-1 receptor = Angiopoietin-1 receptor (Homo sapiens, UniProt Q02763); experiment: Inhibition of Tyrosine protein kinase receptor TIE-2; method in brief: as §1
[26] = biological target: Mast/stem cell growth factor receptor Kit (Homo sapiens, UniProt P10721); experiment: Inhibition of Proto-oncogene tyrosine-protein kinase Kit
[27] = Solubility was determined; assay type: physicochemical
[28] = biological target: T2, Vascular endothelial growth factor receptor (Homo sapiens); conditions: HUVEC, 100 nM
Mus musculus [29] = experiment: Antitumor activity against SVR tumor growth in mice by administration of 23.8 mg/kg b.i.d.; assay type: functional; conditions: oral; method in brief: as §4

T2 sequence (P17948 whole entry, looked up): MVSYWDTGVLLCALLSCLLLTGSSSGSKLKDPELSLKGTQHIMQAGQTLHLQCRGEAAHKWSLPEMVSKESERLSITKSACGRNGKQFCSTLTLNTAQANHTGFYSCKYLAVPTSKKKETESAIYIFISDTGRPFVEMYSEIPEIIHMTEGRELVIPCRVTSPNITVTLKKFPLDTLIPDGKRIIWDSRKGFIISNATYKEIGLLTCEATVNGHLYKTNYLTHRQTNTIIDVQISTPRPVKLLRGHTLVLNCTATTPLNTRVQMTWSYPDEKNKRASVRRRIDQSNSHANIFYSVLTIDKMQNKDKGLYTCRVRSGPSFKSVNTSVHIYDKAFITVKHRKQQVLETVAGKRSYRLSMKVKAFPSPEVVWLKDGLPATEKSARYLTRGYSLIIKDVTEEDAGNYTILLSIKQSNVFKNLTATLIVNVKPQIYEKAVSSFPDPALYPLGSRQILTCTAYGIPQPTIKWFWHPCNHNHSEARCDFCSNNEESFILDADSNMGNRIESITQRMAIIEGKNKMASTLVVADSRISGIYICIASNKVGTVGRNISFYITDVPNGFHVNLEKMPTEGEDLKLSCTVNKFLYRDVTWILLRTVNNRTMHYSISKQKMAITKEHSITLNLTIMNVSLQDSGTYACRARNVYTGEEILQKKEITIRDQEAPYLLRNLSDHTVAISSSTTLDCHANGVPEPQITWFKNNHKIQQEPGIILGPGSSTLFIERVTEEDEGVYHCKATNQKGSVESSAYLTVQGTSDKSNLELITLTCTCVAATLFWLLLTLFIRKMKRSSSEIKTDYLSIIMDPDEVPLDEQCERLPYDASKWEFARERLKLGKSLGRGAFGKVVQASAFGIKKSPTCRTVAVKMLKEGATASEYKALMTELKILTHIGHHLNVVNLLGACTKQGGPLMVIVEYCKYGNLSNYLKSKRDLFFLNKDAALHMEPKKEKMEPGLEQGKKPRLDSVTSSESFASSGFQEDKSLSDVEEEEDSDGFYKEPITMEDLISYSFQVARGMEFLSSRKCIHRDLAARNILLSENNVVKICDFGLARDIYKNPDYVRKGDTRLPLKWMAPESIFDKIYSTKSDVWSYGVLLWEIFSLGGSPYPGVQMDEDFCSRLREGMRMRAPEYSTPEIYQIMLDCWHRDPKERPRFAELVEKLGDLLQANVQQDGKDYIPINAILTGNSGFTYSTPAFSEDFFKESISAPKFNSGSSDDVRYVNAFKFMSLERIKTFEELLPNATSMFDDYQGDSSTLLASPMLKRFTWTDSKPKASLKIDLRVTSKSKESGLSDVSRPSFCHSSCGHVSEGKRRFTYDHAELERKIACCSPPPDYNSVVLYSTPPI
T2 sequence (P35916 whole entry, looked up): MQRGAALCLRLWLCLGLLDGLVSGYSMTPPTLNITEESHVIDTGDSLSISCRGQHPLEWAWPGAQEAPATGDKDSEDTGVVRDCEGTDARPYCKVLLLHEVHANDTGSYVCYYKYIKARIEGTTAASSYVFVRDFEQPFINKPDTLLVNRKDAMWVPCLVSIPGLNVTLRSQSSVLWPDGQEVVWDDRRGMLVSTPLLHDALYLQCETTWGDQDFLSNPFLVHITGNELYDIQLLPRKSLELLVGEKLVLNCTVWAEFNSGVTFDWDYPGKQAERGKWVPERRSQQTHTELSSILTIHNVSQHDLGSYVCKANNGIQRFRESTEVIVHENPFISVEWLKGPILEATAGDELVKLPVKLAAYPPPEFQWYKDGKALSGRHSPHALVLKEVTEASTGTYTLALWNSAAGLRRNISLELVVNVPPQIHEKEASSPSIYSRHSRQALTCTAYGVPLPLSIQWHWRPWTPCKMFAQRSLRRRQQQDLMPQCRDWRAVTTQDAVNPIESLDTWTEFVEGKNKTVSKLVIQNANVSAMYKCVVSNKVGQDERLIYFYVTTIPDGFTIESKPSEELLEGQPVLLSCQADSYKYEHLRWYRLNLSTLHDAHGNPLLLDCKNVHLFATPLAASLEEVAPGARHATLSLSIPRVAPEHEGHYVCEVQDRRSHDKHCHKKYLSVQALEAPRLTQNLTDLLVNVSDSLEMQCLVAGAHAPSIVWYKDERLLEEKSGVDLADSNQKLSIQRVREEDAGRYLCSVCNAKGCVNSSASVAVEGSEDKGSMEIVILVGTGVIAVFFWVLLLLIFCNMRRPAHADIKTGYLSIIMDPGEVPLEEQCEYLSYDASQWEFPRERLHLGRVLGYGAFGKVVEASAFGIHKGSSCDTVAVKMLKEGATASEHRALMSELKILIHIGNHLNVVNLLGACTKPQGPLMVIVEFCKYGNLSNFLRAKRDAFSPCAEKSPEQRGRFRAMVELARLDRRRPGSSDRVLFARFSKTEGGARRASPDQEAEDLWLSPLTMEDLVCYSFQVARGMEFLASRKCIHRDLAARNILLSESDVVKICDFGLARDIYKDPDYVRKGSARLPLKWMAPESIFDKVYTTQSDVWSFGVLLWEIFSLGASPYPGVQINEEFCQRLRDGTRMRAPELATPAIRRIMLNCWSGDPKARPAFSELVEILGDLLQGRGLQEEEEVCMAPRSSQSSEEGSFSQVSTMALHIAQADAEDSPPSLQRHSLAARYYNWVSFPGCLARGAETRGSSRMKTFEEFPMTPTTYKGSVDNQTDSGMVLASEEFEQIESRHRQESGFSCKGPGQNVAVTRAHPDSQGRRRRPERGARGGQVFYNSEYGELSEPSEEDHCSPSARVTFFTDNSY
T2 sequence (P35968 whole entry, looked up): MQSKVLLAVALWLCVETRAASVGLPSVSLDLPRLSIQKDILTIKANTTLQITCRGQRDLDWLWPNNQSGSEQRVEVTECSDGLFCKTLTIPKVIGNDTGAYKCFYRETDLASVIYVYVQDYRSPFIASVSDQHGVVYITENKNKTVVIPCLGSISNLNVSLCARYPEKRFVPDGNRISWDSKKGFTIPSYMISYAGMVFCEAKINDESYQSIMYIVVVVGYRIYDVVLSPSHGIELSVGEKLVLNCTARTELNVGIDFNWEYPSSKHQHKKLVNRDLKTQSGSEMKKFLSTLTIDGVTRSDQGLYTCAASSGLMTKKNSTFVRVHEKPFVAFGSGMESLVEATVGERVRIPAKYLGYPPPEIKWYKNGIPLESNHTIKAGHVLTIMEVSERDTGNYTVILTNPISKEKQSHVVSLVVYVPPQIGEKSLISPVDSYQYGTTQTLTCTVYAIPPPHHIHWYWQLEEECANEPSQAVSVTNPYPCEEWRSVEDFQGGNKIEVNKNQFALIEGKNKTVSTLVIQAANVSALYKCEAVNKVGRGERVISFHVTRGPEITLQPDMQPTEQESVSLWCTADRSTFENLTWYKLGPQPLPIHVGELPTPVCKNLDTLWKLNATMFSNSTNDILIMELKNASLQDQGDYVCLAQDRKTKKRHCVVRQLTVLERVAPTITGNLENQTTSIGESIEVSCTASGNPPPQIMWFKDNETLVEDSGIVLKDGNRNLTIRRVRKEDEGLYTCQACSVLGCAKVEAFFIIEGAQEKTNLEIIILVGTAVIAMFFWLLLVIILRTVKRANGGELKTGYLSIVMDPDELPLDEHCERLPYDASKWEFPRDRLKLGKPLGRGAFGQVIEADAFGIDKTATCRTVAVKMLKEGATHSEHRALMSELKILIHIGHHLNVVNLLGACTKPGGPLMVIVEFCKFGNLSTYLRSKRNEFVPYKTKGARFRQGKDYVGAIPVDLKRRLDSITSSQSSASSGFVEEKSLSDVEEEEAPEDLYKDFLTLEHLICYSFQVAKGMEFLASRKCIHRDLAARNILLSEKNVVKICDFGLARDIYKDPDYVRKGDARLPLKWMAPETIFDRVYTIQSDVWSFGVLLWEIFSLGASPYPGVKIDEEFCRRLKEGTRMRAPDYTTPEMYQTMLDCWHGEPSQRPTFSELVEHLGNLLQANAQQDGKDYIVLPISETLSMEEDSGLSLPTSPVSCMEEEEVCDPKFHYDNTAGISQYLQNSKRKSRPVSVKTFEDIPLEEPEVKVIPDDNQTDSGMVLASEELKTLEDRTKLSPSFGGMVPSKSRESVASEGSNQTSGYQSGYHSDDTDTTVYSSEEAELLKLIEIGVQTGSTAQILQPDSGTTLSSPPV
T1 sequence (P35968 whole entry, the tested form may be a part): as the sequence (P35968 whole entry, looked up) above
Chain of Vascular endothelial growth factor receptor 1 (P17948 whole entry): as the sequence (P17948 whole entry, looked up) above
Chain of Serine/threonine-protein kinase Chk2 (O96017 whole entry): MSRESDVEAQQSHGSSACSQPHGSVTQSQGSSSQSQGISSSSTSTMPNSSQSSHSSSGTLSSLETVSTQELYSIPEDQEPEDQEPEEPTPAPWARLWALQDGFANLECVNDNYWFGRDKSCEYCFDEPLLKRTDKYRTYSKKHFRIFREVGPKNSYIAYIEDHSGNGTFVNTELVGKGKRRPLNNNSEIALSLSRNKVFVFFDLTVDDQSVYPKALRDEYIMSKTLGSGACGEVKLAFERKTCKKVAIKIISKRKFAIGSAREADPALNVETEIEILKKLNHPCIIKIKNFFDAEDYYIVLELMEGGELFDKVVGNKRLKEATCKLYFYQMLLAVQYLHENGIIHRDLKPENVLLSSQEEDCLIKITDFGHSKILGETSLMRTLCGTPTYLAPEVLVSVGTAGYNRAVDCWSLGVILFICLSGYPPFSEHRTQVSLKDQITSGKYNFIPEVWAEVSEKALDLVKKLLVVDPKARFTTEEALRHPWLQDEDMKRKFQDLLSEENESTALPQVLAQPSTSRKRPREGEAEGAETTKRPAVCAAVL
Chain of Mitogen-activated protein kinase 14 (Q16539 whole entry): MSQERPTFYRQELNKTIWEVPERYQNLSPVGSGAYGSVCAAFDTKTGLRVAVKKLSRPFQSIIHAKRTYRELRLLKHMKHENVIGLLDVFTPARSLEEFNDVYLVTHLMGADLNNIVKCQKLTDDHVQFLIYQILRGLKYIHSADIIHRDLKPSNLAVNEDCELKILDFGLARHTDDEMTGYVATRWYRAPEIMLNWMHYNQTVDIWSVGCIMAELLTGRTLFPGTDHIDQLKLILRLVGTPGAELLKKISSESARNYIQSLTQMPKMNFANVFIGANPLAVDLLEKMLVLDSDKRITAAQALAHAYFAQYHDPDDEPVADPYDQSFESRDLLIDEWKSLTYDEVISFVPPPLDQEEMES
Chain of Vascular endothelial growth factor receptor 3 (P35916 whole entry, the tested form may be a part): as the sequence (P35916 whole entry, looked up) above

## O=C1NCc2c3c(c4[nH]c5ccccc5c4c21)Cc1ccccc1-3
[1]
  IC50: 414 nM

## CCC(CC)OCc1ccc2c(c1)c1c3c(c4c(c1n2CCCO)Cc1ccccc1-4)C(=O)NC3
[1]
  IC50: 35 nM

## CC(C)OCc1ccc2[nH]c3c4c(c5c(c3c2c1)CNC5=O)-c1ccccc1C4
[1]
  IC50: 55 nM

## O=C1NCc2c1c1c(c3c2c2cc(Br)ccc2n3CCCO)Cc2ccccc2-1
[1]
  IC50: 104 nM

## Cc1ccc2c(c1)c1c3c(c4c(c1n2CCCO)Cc1ccccc1-4)C(=O)NC3
[1]
  IC50: 163 nM

## O=C1NCc2c1c1c(c3[nH]c4ccccc4c23)Cc2ccccc2-1
[1]
  IC50: 110 nM

## CC(C)CCOCc1ccc2c(c1)c1c3c(c4c(c1n2CCCO)Cc1ccccc1-4)C(=O)NC3
[1]
  IC50: 276 nM

## CC(C)[S+]([O-])Cc1ccc2c(c1)c1c3c(c4c(c1n2CCCO)Cc1ccccc1-4)C(=O)NC3 (configuration not stated)
[1]
  IC50: 309 nM

## CC(=O)c1ccc2c(c1)c1c3c(c4c(c1n2CCCO)Cc1ccccc1-4)C(=O)NC3
[1]
  IC50: 187 nM

## O=Cc1ccc2c(c1)c1c3c(c4c(c1n2CCCO)Cc1ccccc1-4)C(=O)NC3
[1]
  IC50: 105 nM

## CC(C)(C)OCc1ccc2c(c1)c1c3c(c4c(c1n2CCCO)Cc1ccccc1-4)C(=O)NC3
[2]
  inhibition: 100%
[3]
  inhibition: 100%

## CC(C)SCc1ccc2c(c1)c1c3c(c4c(c1n2CCCO)Cc1ccccc1-4)C(=O)NC3
[4]
  inhibition: 100%

## CCCCOCc1ccc2c(c1)c1c3c(c4c(c1n2CCCO)Cc1ccccc1-4)C(=O)NC3
[4]
  inhibition: 100%

## CCCOCc1ccc2c(c1)c1c3c(c4c(c1n2CCCO)Cc1ccccc1-4)C(=O)NC3
[4]
  inhibition: 100%

## CCOCc1ccc2c(c1)c1c3c(c4c(c1n2CCCO)Cc1ccccc1-4)C(=O)NC3
[5]
  inhibition: 100%
[3]
  inhibition: 75%

## CCSCc1ccc2c(c1)c1c3c(c4c(c1n2CCCO)Cc1ccccc1-4)C(=O)NC3
[4]
  inhibition: 100%

## CC[C@@H](C)OCc1ccc2c(c1)c1c3c(c4c(c1n2CCCO)Cc1ccccc1-4)C(=O)NC3
[2]
  inhibition: 100%

## CC[C@H](C)OCc1ccc2c(c1)c1c3c(c4c(c1n2CCCO)Cc1ccccc1-4)C(=O)NC3
[2]
  inhibition: 100%

## COC(C)c1ccc2c(c1)c1c3c(c4c(c1n2CCCO)Cc1ccccc1-4)C(=O)NC3 (configuration not stated)
[5]
  inhibition: 100%
[3]
  inhibition: 25%

## CC(C)OCc1ccc2c(c1)c1c3c(c4c(c1n2CCCO)Cc1ccccc1-4)C(=O)NC3 [CEP-5214]
[6]
  IC50: > 3000 nM
[7]
  Cmax: 100 ng/mL
[8]
  IC50: 4 nM
[9]
  IC50: 448 nM
[10]
  IC50: 8 nM
[11]
  IC50: > 10000 nM
[12]
  inhibition: 100%
[13]
  inhibition: 89%
Mus musculus [14]
  inhibition in vivo at 10 mg/kg: 57%
[15]
  inhibition: 21%
[16]
  IC50: > 10000 nM
[17]
  IC50: 1.6 nM
[18]
  IC50: 16 nM
[19]
  IC50: 162 nM
[20]
  IC50: > 3000 nM
Mus musculus [21]
  minimal effective dose: 3 mg/kg
[22]
  inhibition: 75%
Mus musculus [23]
  inhibition in vivo at 20 mg/kg: 70%
[24]
  IC50: > 3000 nM
[25]
  IC50: > 10000 nM
Angiopoietin-1 receptor
  IC50: > 10000 nM
[26]
  IC50: 57 nM
[27]
  solubility: 10 µg/mL (≈ 22.7 µM)
[28]
  inhibition: 75%

## CC(C)OCc1ccc2c(c1)c1c3c(c4c(c1n2CCCOC(=O)CN(C)C)Cc1ccccc1-4)C(=O)NC3 [CEP-7055]
Mus musculus [29]
  inhibition in vivo at 23.8 mg/kg: 70%
